Legend:
[1] = molecular target: T1, Human immunodeficiency virus type 1 protease (Human immunodeficiency virus 1, UniProt Q72874); experiment: Inhibition of dimerization of HIV1 protease
How it was run: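 Zhang kinetic analysis using the same fluorogenic DABCYL/EDANS substrate assay (pH 4.7 acetate buffer, 30 °C, ex 340/em 490 nm). Initial substrate held constant; at least four protease concentrations (4.7–13.6 nM) tested at several inhibitor concentrations. Dimerization inhibition constant Kid derived from Zhang plots.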

[2] = molecular target: T1, Human immunodeficiency virus type 1 protease; experiment: Inhibition of HIV1 protease
How it was run: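 Protease activity read with fluorogenic substrate DABCYL-γ-Abu-Ser-Gln-Asn-Tyr-Pro-Ile-Val-Gln-EDANS in 100 mM sodium acetate, 1 mM EDTA, 1 M NaCl, pH 4.7, 30 °C. Substrate and inhibitor (DMSO, 3% v/v final) preincubated 3 min, then enzyme added (7.5 nM final). Fluorescence (ex 340, em 490 nm) followed 3 min. 8–10 inhibitor concentrations; IC50 fitted to %inhibition = 100[I]0/(IC50+[I]0).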

[3] = molecular target: Human immunodeficiency virus type 1 protease (Human immunodeficiency virus 1) (UniProt Q72874); experiment: Inhibition of HIV1 protease at 5.7 uM
How it was run: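 Fluorogenic assay with DABCYL-γ-Abu-Ser-Gln-Asn-Tyr-Pro-Ile-Val-Gln-EDANS substrate, in 100 mM sodium acetate, 1 mM EDTA and 1 M NaCl at pH 4.7 and 30 °C, with 3% v/v DMSO final. Substrate and inhibitor were preincubated for 3 min. The reaction was started with HIV-1 protease (7.5 nM final). The fluorescence increase (ex 340/em 490 nm) was followed over 3 min and compared with a substrate-only blank to give % inhibition.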

| inhibition [3] | SMILES | Ki [1] | IC50 [2] | Ki [2] |
| --- | --- | --- | --- | --- |
|  | COC(=O)[C@@H](NC(=O)[C@H](CC(C)C)NC(=O)[C@@H](NC(=O)CCCOc1ccc2ccc(OCCCC(=O)N[C@H](C(=O)N[C@@H](CC(C)C)C(=O)N[C@H](C(=O)OC)C(C)C)C(C)C)nc2c1)C(C)C)C(C)C | 130 nM | 1400 nM |  |
|  | CC[C@H](C)[C@H](NC(=O)CCCOc1ccc2ccc(OCCCC(=O)N[C@H](C(=O)N[C@@H](CC(C)C)C(=O)N[C@H](C(=O)OC)C(C)C)C(C)C)cc2n1)C(=O)N[C@H](C(N)=O)[C@@H](C)O | 250 nM | 1700 nM | 4300 nM |
| 20% | COC(=O)[C@@H](NC(=O)[C@H](CC(C)C)NC(=O)[C@@H](NC(=O)CCCOc1ccc2ccc(OCCCC(=O)N[C@@H](CCC(=O)O)C(=O)N[C@@H](CC(C)C)C(N)=O)nc2c1)C(C)C)C(C)C |  |  |  |
|  | COC(=O)[C@@H](NC(=O)[C@H](CC(C)C)NC(=O)[C@@H](NC(=O)CCCOc1ccc2ccc(OCCCC(=O)N[C@@H](Cc3ccc(O)cc3)C(=O)N[C@@H](CCC(=O)OC(C)(C)C)C(=O)N[C@@H](CC(C)C)C(N)=O)nc2c1)C(C)C)C(C)C | 410 nM | 1000 nM |  |
| 30% | CC[C@H](C)[C@H](NC(=O)[C@H](CCC(N)=O)NC(=O)CCCOc1ccc2ccc(OCCCC(=O)N[C@H](C(=O)N[C@@H](CC(C)C)C(=O)N[C@H](C(=O)OC)C(C)C)C(C)C)cc2n1)C(=O)N[C@H](C(N)=O)[C@@H](C)O |  |  |  |
|  | COC(=O)[C@@H](NC(=O)[C@H](CC(C)C)NC(=O)[C@@H](NC(=O)CCCOc1ccc2ccc(OCCCC(=O)N[C@H](C(=O)N[C@@H](CC(C)C)C(=O)N[C@H](C(=O)OC)C(C)C)C(C)C)cc2c1)C(C)C)C(C)C | 560 nM | 3500 nM |  |
|  | COC(=O)[C@@H](NC(=O)[C@H](CC(C)C)NC(=O)[C@@H](NC(=O)CCCOc1ccc2ccc(OCCCC(=O)N[C@@H](CCC(=O)OC(C)(C)C)C(=O)N[C@@H](CC(C)C)C(N)=O)cc2c1)C(C)C)C(C)C | 420 nM | 1100 nM |  |
|  | COC(=O)[C@@H](NC(=O)[C@H](CC(C)C)NC(=O)[C@@H](NC(=O)CCCOc1ccc2ccc(OCCCC(=O)N[C@@H](Cc3ccc(O)cc3)C(=O)N[C@@H](CCC(=O)OC(C)(C)C)C(=O)N[C@@H](CC(C)C)C(N)=O)cc2c1)C(C)C)C(C)C | 230 nM | 1100 nM |  |
|  | CC[C@H](C)[C@H](NC(=O)CCCOc1ccc2ccc(OCCCC(=O)N[C@H](C(=O)N[C@@H](CC(C)C)C(=O)N[C@H](C(=O)OC)C(C)C)C(C)C)cc2c1)C(=O)N[C@H](C(N)=O)[C@@H](C)O | 1500 nM | 4300 nM | 6200 nM |
|  | COC(=O)[C@@H](NC(=O)[C@H](CC(C)C)NC(=O)[C@@H](NC(=O)CCCOc1ccc2ccc(OCCCC(=O)N[C@@H](CCC(=O)O)C(=O)N[C@@H](CC(C)C)C(N)=O)cc2c1)C(C)C)C(C)C | 900 nM | 2800 nM |  |
|  | CC[C@H](C)[C@H](NC(=O)[C@H](CCC(N)=O)NC(=O)CCCOc1ccc2ccc(OCCCC(=O)N[C@H](C(=O)N[C@@H](CC(C)C)C(=O)N[C@H](C(=O)OC)C(C)C)C(C)C)cc2c1)C(=O)N[C@H](C(N)=O)[C@@H](C)O | 2300 nM | 2800 nM |  |
|  | COC(=O)[C@H](CC(C)C)NC(=O)[C@@H](NC(=O)CCCOc1ccc2ccc(OCCCC(=O)N[C@H](C(=O)N[C@@H](CC(C)C)C(=O)N[C@H](C(=O)OC)C(C)C)C(C)C)cc2n1)[C@@H](C)O | 1500 nM | 1400 nM |  |
|  | COC(=O)[C@H](CC(C)C)NC(=O)[C@@H](NC(=O)CCCOc1ccc2ccc(OCCCC(=O)N[C@H](C(=O)N[C@@H](CC(C)C)C(=O)N[C@H](C(=O)OC)C(C)C)C(C)C)cc2c1)[C@@H](C)O | 1400 nM | 4000 nM | 10300 nM |
|  | COC(=O)[C@H](CC(N)=O)NC(=O)[C@H](CC(C)C)NC(=O)[C@@H](NC(=O)CCCOc1ccc2ccc(OCCCC(=O)N[C@H](C(=O)N[C@@H](CC(C)C)C(=O)N[C@H](C(=O)OC)C(C)C)C(C)C)cc2n1)[C@@H](C)O | 80 nM | 5100 nM |  |
|  | CC[C@H](C)[C@H](NC(=O)CCCOc1ccc2ccc(OCCCC(=O)N[C@H](C(=O)N[C@@H](CC(C)C)C(=O)N[C@H](C(=O)OC)C(C)C)C(C)C)cc2n1)C(=O)N[C@H](C(=O)N[C@@H](CC(C)C)C(=O)OC)[C@@H](C)O | 400 nM | 5300 nM |  |
|  | COC(=O)[C@@H](NC(=O)[C@H](CC(C)C)NC(=O)[C@@H](NC(=O)CCCOc1ccc2ccc(OCCCC(=O)N[C@@H](CCC(=O)OC(C)(C)C)C(=O)N[C@@H](CC(C)C)C(N)=O)nc2c1)C(C)C)C(C)C | 530 nM | 1800 nM |  |

| SMILES | inhibition [3] | Ki [1] | IC50 [2] | Ki [2] |
| --- | --- | --- | --- | --- |
| CC[C@@H](C)[C@H](NC(=O)[C@@H](NC(=O)CCCOc1ccc2ccc(OCCCC(=O)N[C@H](C(=O)N[C@H](C(=O)N[C@H](C(=O)OC)C(C)C)[C@H](C)CC)[C@@H](C)O)nc2c1)[C@@H](C)O)C(=O)N[C@H](C(=O)OC)C(C)C | 45% | 1900 nM |  |  |
